Measurements taken from ChEMBL document CHEMBL4480414, “Design and total synthesis of (-)-codonopsinine, (-)-codonopsine and codonopsinine analogues by O-(2-oxopyrrolidin-5-yl)trichloroacetimidate as amidoalkylating agent with improved antimicrobial activity via solid lipid nanoparticle formulations” (Bioorg Med Chem, 2019).
In brackets after ≈: the same amount, converted by molar mass. Activity calls are given as the source filed them. No cut-off for these calls is given here.

Key:
Staphylococcus aureus [1] = test: Antimicrobial activity against Staphylococcus aureus ATCC 29213 measured after 18 hrs by broth microdilution method; format: functional; conditions: ATCC 29213, 18 h
Procedure, shortened: (§1)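 Broth microdilution in 96-well plates. Compound stock 10 mg/ml in DMSO, two-fold serial dilutions from final 1024 to 0.5 µg/ml in water plus double-strength nutrient broth. Inoculum from direct colony suspension in saline adjusted to 0.5 McFarland, final 5 × 10⁵ CFU per well, used within 15 min. Positive and negative control rows.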

[2] = Permeability of the compound in simulated dialysis membrane at pH 6.8 measured within 6 hrs using solid lipid nanoparticle formulation by Franz diffusion cell-based spectrophotometric method; format: ADME, cell membranes; conditions: artificial membrane, pH 6.8, 6 h
Procedure, shortened: (§2)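 SLNs made by hot emulsification-ultrasonication with Compritol as lipid and 3% Pluronic F68 aqueous phase. Homogenized at 10,000 rpm and 75 °C for 15 min, then probe-sonicated 10 min.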

Candida albicans [3] = test: Antimicrobial activity against Candida albicans ATCC 10231 at 380 ug by Kirby-Bauer disk diffusion test; format: functional, organism-based
Procedure, shortened: (§3)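 Modified Kirby-Bauer disc diffusion on Muller-Hinton agar. Inhibition-zone diameter, disc diameter included, measured with a ruler from under the plate and recorded in mm.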

Candida albicans [4] = test: Antimicrobial activity against Candida albicans ATCC 10231 measured after 18 hrs by broth microdilution method; format: functional; conditions: ATCC 10231, 18 h; procedure, shortened: as §1
[5] = Dissolution of the compound in phosphate buffer at pH 6.8 measured over 12 hrs using solid lipid nanoparticle formulation by dialysis bag diffusion method; format: physicochemical; conditions: artificial membrane, pH 6.8, 12 h; procedure, shortened: as §2
Acinetobacter baumannii [6] = test: Antimicrobial activity against clinical isolate of Acinetobacter baumannii measured after 18 hrs using solid lipid nanoparticle formulation by broth microdilution method; format: functional; procedure, shortened: as §1
Escherichia coli [7] = test: Antimicrobial activity against Escherichia coli ATCC 25922 measured after 18 hrs by broth microdilution method; format: functional; conditions: ATCC 25922, 18 h; procedure, shortened: as §1
Klebsiella pneumoniae [8] = test: Antimicrobial activity against Klebsiella pneumoniae ATCC 700603 measured after 18 hrs by broth microdilution method; format: functional; conditions: Klebsiella pneumoniae, 700603, 18 h; procedure, shortened: as §1
Klebsiella pneumoniae [9] = test: Antimicrobial activity against Klebsiella pneumoniae ATCC 700603 measured after 18 hrs using solid lipid nanoparticle formulation by broth microdilution method; format: functional; conditions: Klebsiella pneumoniae, 700603, 18 h; procedure, shortened: as §1
Proteus mirabilis [10] = test: Antimicrobial activity against Proteus mirabilis ATCC 14153 measured after 18 hrs by broth microdilution method; format: functional; conditions: ATCC 14153, 18 h; procedure, shortened: as §1
[11] = Dissolution of the compound in phosphate buffer at pH 6.8 measured within 2 hrs by dialysis bag diffusion method; format: physicochemical; conditions: artificial membrane, pH 6.8, 2 h
Procedure, shortened: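 Formula or compound suspension (3 ml) in 12 kDa MWCO dialysis bags, in 500 ml enzyme-free phosphate buffer pH 6.8, 37 °C, 50 rpm. 5 ml samples taken with replacement over 12 h. Cumulative % release determined by UV absorbance against a calibration curve.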

Pseudomonas aeruginosa [12] = test: Antimicrobial activity against Pseudomonas aeruginosa ATCC 27853 measured after 18 hrs using solid lipid nanoparticle formulation by broth microdilution method; format: functional; conditions: ATCC 27853, 18 h; procedure, shortened: as §1
Candida albicans [13] = test: Antimicrobial activity against Candida albicans ATCC 10231 measured after 18 hrs using solid lipid nanoparticle formulation by broth microdilution method; format: functional; conditions: ATCC 10231, 18 h; procedure, shortened: as §1
Pseudomonas aeruginosa [14] = test: Antimicrobial activity against Pseudomonas aeruginosa ATCC 27853 measured after 18 hrs by broth microdilution method; format: functional; conditions: ATCC 27853, 18 h; procedure, shortened: as §1
Proteus mirabilis [15] = test: Antimicrobial activity against Proteus mirabilis ATCC 14153 measured after 18 hrs using solid lipid nanoparticle formulation by broth microdilution method; format: functional; conditions: ATCC 14153, 18 h; procedure, shortened: as §1
Escherichia coli [16] = test: Antimicrobial activity against Escherichia coli ATCC 25922 measured after 18 hrs using solid lipid nanoparticle formulation by broth microdilution method; format: functional; conditions: ATCC 25922, 18 h; procedure, shortened: as §1
Staphylococcus aureus [17] = test: Antimicrobial activity against Staphylococcus aureus ATCC 29213 measured after 18 hrs using solid lipid nanoparticle formulation by broth microdilution method; format: functional; conditions: ATCC 29213, 18 h; procedure, shortened: as §1
[18] = Permeability of the compound in simulated dialysis membrane at pH 6.8 measured within 6 hrs by Franz diffusion cell-based spectrophotometric method; format: ADME, cell membranes; conditions: artificial membrane, pH 6.8, 6 h
Procedure, shortened: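 Franz cell with dialysis membrane. 1 ml of SLN formula or compound suspension in the donor chamber; receptor holds phosphate buffer pH 6.8 at 37 °C, magnetically stirred. Receptor sampled with replacement over 6 h; concentration by UV absorbance against a calibration curve.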

Acinetobacter baumannii [19] = test: Antimicrobial activity against clinical isolate of Acinetobacter baumannii measured after 18 hrs by broth microdilution method; format: functional; procedure, shortened: as §1
Staphylococcus aureus [20] = test: Antimicrobial activity against Staphylococcus aureus ATCC 29213 assessed as diameter of inhibition zone at 380 ug by Kirby-Bauer disk diffusion test; format: functional; conditions: read-out: DIZ; procedure, shortened: as §3
Escherichia coli [21] = test: Antimicrobial activity against Escherichia coli ATCC 25922 assessed as diameter of inhibition zone at 380 ug by Kirby-Bauer disk diffusion test; format: functional; conditions: read-out: DIZ; procedure, shortened: as §3
Acinetobacter baumannii [22] = test: Antimicrobial activity against clinical isolate of Acinetobacter baumannii assessed as diameter of inhibition zone at 380 ug by Kirby-Bauer disk diffusion test; format: functional; conditions: read-out: DIZ; procedure, shortened: as §3
Pseudomonas aeruginosa [23] = test: Antimicrobial activity against Pseudomonas aeruginosa ATCC 27853 assessed as diameter of inhibition zone at 380 ug by Kirby-Bauer disk diffusion test; format: functional; conditions: read-out: DIZ; procedure, shortened: as §3
Proteus mirabilis [24] = test: Antimicrobial activity against Proteus mirabilis ATCC 14153 assessed as diameter of inhibition zone at 380 ug by Kirby-Bauer disk diffusion test; format: functional; conditions: read-out: DIZ; procedure, shortened: as §3
Klebsiella pneumoniae [25] = test: Antimicrobial activity against Klebsiella pneumoniae ATCC 700603 assessed as diameter of inhibition zone at 380 ug by Kirby-Bauer disk diffusion test; format: functional; conditions: read-out: DIZ; procedure, shortened: as §3

Structure (SMILES) | MIC (Staphylococcus aureus [1]) [mg/L] | permeability [2] [%] | Activity (Candida albicans [3]) | MIC (Candida albicans [4]) [mg/L] | Activity [5] [%] | MIC (Acinetobacter baumannii [6]) [mg/L] | MIC (Escherichia coli [7]) [mg/L] | MIC (Klebsiella pneumoniae [8]) [mg/L] | MIC (Klebsiella pneumoniae [9]) [mg/L] | MIC (Proteus mirabilis [10]) [mg/L] | Activity [11] [%] | MIC (Pseudomonas aeruginosa [12]) [mg/L] | MIC (Candida albicans [13]) [mg/L] | MIC (Pseudomonas aeruginosa [14]) [mg/L] | MIC (Proteus mirabilis [15]) [mg/L] | MIC (Escherichia coli [16]) [mg/L] | MIC (Staphylococcus aureus [17]) [mg/L] | permeability [18] [%] | MIC (Acinetobacter baumannii [19]) [mg/L] | zone of inhibition at 380 µg/disc (Staphylococcus aureus [20]) [mm] | other results
Cc1ccc([C@@H]2[C@@H](O)[C@H](O)[C@@H](C)N2C)cc1 | > 1020 | 100 | inactive | > 1020 | 90.1 | 64 (≈ 289 µM) | 128 (≈ 578 µM) | 1020 (≈ 4630 µM) | 512 (≈ 2310 µM) | 1020 (≈ 4630 µM) | 100 | 1020 (≈ 4630 µM) | > 1020 | 1020 (≈ 4630 µM) | 512 (≈ 2310 µM) | 512 (≈ 2310 µM) | 1020 (≈ 4630 µM) | 56.3 | 256 (≈ 1160 µM) |  | 
COc1ccc([C@@H]2[C@@H](O)[C@H](O)[C@@H](C)N2C)cc1 | ≤ 0.5 | 100 | inactive | > 1020 | 93.3 | 256 (≈ 1080 µM) | 128 (≈ 539 µM) | > 1020 | 1020 (≈ 4320 µM) | 128 (≈ 539 µM) | 95.2 | > 1020 | > 1020 | 1020 (≈ 4320 µM) | 64 (≈ 270 µM) | 64 (≈ 270 µM) | ≤ 0.5 | 60.7 | > 1020 | 32 | 
C[C@@H]1[C@@H](O)[C@H](O)[C@@H](c2ccccc2)N1C | 1020 (≈ 4940 µM) | 100 | inactive | > 1020 | 91.2 | 16 (≈ 77.2 µM) | 16 (≈ 77.2 µM) | 1020 (≈ 4940 µM) | > 1020 | 4 (≈ 19.3 µM) | 100 | 512 (≈ 2470 µM) | > 1020 | 1020 (≈ 4940 µM) | 2 (≈ 9.65 µM) | 16 (≈ 77.2 µM) | 1020 (≈ 4940 µM) | 49.8 | 128 (≈ 618 µM) |  | zone of inhibition at 380 µg/disc (Escherichia coli [21]): 40 mm; zone of inhibition at 380 µg/disc (Acinetobacter baumannii [22]): 32 mm; zone of inhibition at 380 µg/disc (Pseudomonas aeruginosa [23]): 18 mm; zone of inhibition at 380 µg/disc (Proteus mirabilis [24]): 34 mm; zone of inhibition at 380 µg/disc (Klebsiella pneumoniae [25]): 22 mm
COc1ccc([C@@H]2[C@@H](O)[C@H](O)[C@@H](C)N2C)c(F)c1 | ≤ 0.5 | 100 | inactive | > 1020 | 90.2 | 512 (≈ 2010 µM) | 4 (≈ 15.7 µM) | > 1020 | 1020 (≈ 4010 µM) | > 1020 | 96.7 | > 1020 | > 1020 | > 1020 | > 1020 | 16 (≈ 62.7 µM) | ≤ 0.5 | 59.1 | 512 (≈ 2010 µM) | 30 | 
